Experimental data published in ChEMBL document CHEMBL2346532, “Design, synthesis and potent cytotoxic activity of novel podophyllotoxin derivatives” (Bioorg Med Chem, 2013).

Legend:
KB [1] = experiment: Cytotoxicity against human KB cells after 72 hrs by SRB assay; assay type: functional, cell-based
Summary of the method: (§1)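 Cells seeded at 3–5 × 10³ per well in RPMI-1640 with 10% FBS containing a range of sample concentrations, exposed 72 h. Attached cells fixed in cold 50% trichloroacetic acid for 30 min, stained with 0.04% sulforhodamine B for 30 min, bound dye dissolved in 10 mM Tris base, absorbance read at 515 nm. Run in triplicate. KBvin is a vincristine-selected multidrug-resistant KB subline.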

A549 [2] = experiment: Cytotoxicity against human A549 cells after 72 hrs by SRB assay; assay type: functional, cell-based; settings: A549, 72 h; summary of the method: as §1
[3] = Cytotoxicity against human KBVIN cells after 72 hrs by SRB assay; assay type: functional, cell-based; summary of the method: as §1
DU-145 [4] = experiment: Cytotoxicity against human DU145 cells after 72 hrs by SRB assay; assay type: functional, cell-based; settings: DU-145, 72 h; summary of the method: as §1
A549 [5] = experiment: Ratio of etoposide IC50 to compound IC50 for human A549 cells; assay type: functional
DU-145 [6] = experiment: Ratio of etoposide IC50 to compound IC50 for human DU145 cells; assay type: functional
KB [7] = experiment: Ratio of etoposide IC50 to compound IC50 for human KB cells; assay type: functional
[8] = Ratio of etoposide IC50 to compound IC50 for human KBVIN cells; assay type: functional

SMILES | IC50 (KB [1]) [µM] | IC50 (A549 [2]) [µM] | IC50 [3] [µM] | IC50 (DU-145 [4]) [µM] | Ratio IC50 (A549 [5]) | Ratio IC50 (DU-145 [6]) | Ratio IC50 (KB [7]) | Ratio IC50 [8]
COc1cc([C@@H]2c3cc4c(cc3[C@@H](NC(=S)NC(=O)c3ccccc3)[C@H]3COC(=O)[C@H]23)OCO4)cc(OC)c1O | 8.96 | 12 | 9.93 | 9.88 | – | – | – | –
COc1cc([C@@H]2c3cc4c(cc3[C@@H](NC(=S)NC(=O)c3ccc(Cl)cc3)[C@H]3COC(=O)[C@H]23)OCO4)cc(OC)c1O | > 20 | > 20 | > 20 | > 20 | – | – | – | –
COc1cc([C@@H]2c3cc4c(cc3[C@@H](NC(=S)NC(=O)c3ccc(Cl)cc3)[C@H]3COC(=O)[C@H]23)OCO4)cc(OC)c1OC | 1.2 | 1.62 | 2.01 | 1.16 | – | – | – | –
COc1cc([C@@H]2c3cc4c(cc3[C@@H](NC(=S)NC(=O)c3ccc(C)cc3)[C@H]3COC(=O)[C@H]23)OCO4)cc(OC)c1OC | 10.5 | 11.3 | 12.2 | 10.5 | – | – | – | –
COc1cc([C@@H]2c3cc4c(cc3[C@@H](NC(=S)NC(=O)c3ccc([N+](=O)[O-])cc3)[C@H]3COC(=O)[C@H]23)OCO4)cc(OC)c1OC | 1.33 | 2.06 | 1.65 | 1.57 | – | – | – | –
COc1cc([C@@H]2c3cc4c(cc3[C@@H](NC(=S)NC(=O)c3cccc([N+](=O)[O-])c3)[C@H]3COC(=O)[C@H]23)OCO4)cc(OC)c1OC | 9.27 | 10.3 | 9.86 | 9.82 | – | – | – | –
COc1cc([C@@H]2c3cc4c(cc3[C@@H](NC(=S)NC(=O)c3cccnc3)[C@H]3COC(=O)[C@H]23)OCO4)cc(OC)c1OC | 14.2 | 15.5 | 16.8 | 11.4 | – | – | – | –
COc1cc([C@@H]2c3cc4c(cc3[C@@H](NC(=S)NC(=O)c3cnccc3Cl)[C@H]3COC(=O)[C@H]23)OCO4)cc(OC)c1OC | > 20 | > 20 | > 20 | > 20 | – | – | – | –
COc1cc([C@@H]2c3cc4c(cc3[C@@H](NC(=S)NC(=O)c3cccnc3Cl)[C@H]3COC(=O)[C@H]23)OCO4)cc(OC)c1OC | > 20 | > 20 | > 20 | > 20 | – | – | – | –
COc1cc([C@@H]2c3cc4c(cc3[C@@H](NC(=S)NC(=O)c3cncc(Br)c3)[C@H]3COC(=O)[C@H]23)OCO4)cc(OC)c1OC | > 20 | > 20 | > 20 | > 20 | – | – | – | –
COc1cc([C@@H]2c3cc4c(cc3[C@@H](NC(=S)NC(=O)c3cccs3)[C@H]3COC(=O)[C@H]23)OCO4)cc(OC)c1OC | 11.6 | 12.3 | 12.5 | 11.2 | – | – | – | –
COc1cc([C@@H]2c3cc4c(cc3[C@@H](NC(=S)NC(=O)c3ccco3)[C@H]3COC(=O)[C@H]23)OCO4)cc(OC)c1OC | > 20 | > 20 | > 20 | > 20 | – | – | – | –
COc1cc([C@@H]2c3cc4c(cc3[C@@H](NC(=S)NC(=O)c3ccc5ccccc5c3)[C@H]3COC(=O)[C@H]23)OCO4)cc(OC)c1OC | 0.12 | 0.11 | 0.13 | 0.099 | 20 | 20 | 20 | 20
COc1cc([C@@H]2c3cc4c(cc3[C@@H](NC(=S)NC(=O)c3ccco3)[C@H]3COC(=O)[C@H]23)OCO4)cc(OC)c1O | 8.74 | 13.7 | 9.46 | 8.49 | – | – | – | –
COc1cc([C@@H]2c3cc4c(cc3[C@@H](NC(=S)NC(=O)c3cccs3)[C@H]3COC(=O)[C@H]23)OCO4)cc(OC)c1O | 8.4 | 9.82 | 9.24 | 7.34 | – | – | – | –
COc1cc([C@@H]2c3cc4c(cc3[C@@H](NC(=S)NC(=O)c3ccc5ccccc5c3)[C@H]3COC(=O)[C@H]23)OCO4)cc(OC)c1O | 7.23 | 11.8 | 10.3 | 6.55 | – | – | – | –
COc1cc([C@@H]2c3cc4c(cc3[C@@H](NC(=S)NC(C)=O)[C@H]3COC(=O)[C@H]23)OCO4)cc(OC)c1OC | 13.4 | 13.1 | 13.6 | 12.3 | – | – | – | –
COc1cc([C@@H]2c3cc4c(cc3[C@@H](NC(=S)NC(=O)C3CCCCC3)[C@H]3COC(=O)[C@H]23)OCO4)cc(OC)c1OC | 0.32 | 0.19 | 0.098 | 0.17 | 20 | 20 | 20 | 20
COc1cc([C@@H]2c3cc4c(cc3[C@@H](NC(=S)NC(=O)c3ccccc3)[C@H]3COC(=O)[C@H]23)OCO4)cc(OC)c1OC | 0.9 | 1.13 | 0.81 | 0.97 | 20 | 20 | 20 | 20
COc1cc([C@@H]2c3cc4c(cc3[C@@H](NC(=S)NC(=O)c3ccc(F)cc3)[C@H]3COC(=O)[C@H]23)OCO4)cc(OC)c1OC | 1.44 | 1.37 | 1.38 | 1.15 | – | – | – | –
COc1cc([C@@H]2c3cc4c(cc3[C@@H](O[C@@H]3O[C@@H]5CO[C@@H](C)O[C@H]5[C@H](O)[C@H]3O)[C@H]3COC(=O)[C@H]23)OCO4)cc(OC)c1O [ETOPOSIDE] | 3.88 | 2.58 | > 20 | 2.03 | – | – | – | –
